Measurements reported in ChEMBL document CHEMBL4004810, “Pharmacokinetics of the Individual Major Components of Polymyxin B and Colistin in Rats” (J Nat Prod, 2017).
Positions of bridges follow the written chain, without caps; N, C: chain ends. Non-standard residues stand in square brackets, D forms with d. Residues, ends and D or L forms follow the SMILES beside them. *: point of attachment. Heptanoyl(6-Me) = CC(C)CCCCC(=O)*; X1 = CC[C@@H](C)CCCCC(=O)*; X2 = CC[C@H](C)CCCCC(=O)*; Octanoyl = CCCCCCCC(=O)*; Dab = NCC[C@H](N)C(=O)O

Columns and labels:
[1] = Plasma concentration in Sprague-Dawley rat at 0.8 mg/kg, iv administered as single bolus dose after 360 mins by LC-MS/MS analysis; type: ADME, organism-based
Outline: (§1)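 Jugular vein (dosing) and carotid artery (sampling) cannulated rats, recovered one day; 4 groups, n = 4, each given a 0.8 mg/kg iv bolus of one component. Blood sampled predose and at 10–360 min; urine collected in chilled metabolic cages over 0–6 h and 6–24 h. Plasma and urine quantified by LC-MS/MS (calibration 0.1–8.0 mg/L); parameters by noncompartmental analysis.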

[2] = Total clearance in Sprague-Dawley rat at 0.8 mg/kg, iv administered as single bolus dose by LC-MS/MS analysis; type: ADME, organism-based; conditions: in vivo; outline: as §1
[3] = Volume of distribution in Sprague-Dawley rat at 0.8 mg/kg, iv administered as single bolus dose by LC-MS/MS analysis; type: ADME, organism-based; conditions: in vivo; outline: as §1
[4] = Elimination half life in Sprague-Dawley rat at 0.8 mg/kg, iv administered as single bolus dose by LC-MS/MS analysis; type: ADME, organism-based; conditions: in vivo, read-out: beta t1/2; outline: as §1
[5] = AUC (0 to infinity) in Sprague-Dawley rat at 0.8 mg/kg, iv administered as single bolus dose by LC-MS/MS analysis; type: ADME, organism-based; parameters: dose 0.8 mg/kg, route intravenous, time infinity; conditions: in vivo; outline: as §1
[6] = Drug recovery in Sprague-Dawley rat urine at 0.8 mg/kg, iv administered as single bolus dose by LC-MS/MS analysis; type: ADME, organism-based; conditions: read-out: Drug recovery; outline: as §1
[7] = Protein binding in Sprague-Dawley rat plasma at 5 mg/L after 30 mins by ultracentrifugation based LC-MS/MS method; type: ADME, cell-free; conditions: read-out: PPB (converted)
Outline: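 Drug-free rat plasma spiked with 5 mg/L component in triplicate, incubated 30 min at 37 °C, then ultracentrifuged 215000g for 4 h at 37 °C. Two replicates sampled protein-free supernatant, one sampled total resuspension; both measured by LC-MS/MS. % bound = (total − supernatant)/total × 100.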

[8] = Clearance in Sprague-Dawley rat at 4 mg/kg, iv administered as single bolus cassette dose by UPLC-MS/MS analysis; type: ADME, organism-based; conditions: in vivo
[9] = Protein binding in rat plasma up to 10 ug/ml after 2 hrs by LC-MS/MS based ultrafiltration method; conditions: read-out: PPB (converted)
[10] = Total clearance in Sprague-Dawley rat at 1 mg/kg, iv administered as bolus dose by HPLC analysis; type: ADME, organism-based; conditions: in vivo

Row | concentration at 6 h [1] | clearance [2] | Vd [3] | half-life [4] | AUC(0-inf) [5] | dose excreted [6] | fraction unbound at 0.5 h, 5 mg/L [7] | clearance [8] | fraction unbound at 2 h [9] | clearance [10] | Structure (SMILES)
1 | 200 ng/mL | 1.96 mL/min/kg | 0.23 L/kg | 1.58 h | 6930 ng·h/mL | 0.09% | 0.316 | 1.69 mL/min/kg | 0.08 |  | CC(C)CCCCC(=O)N[C@@H](CCN)C(=O)N[C@H](C(=O)N[C@@H](CCN)C(=O)N[C@H]1CCNC(=O)[C@H]([C@@H](C)O)NC(=O)[C@H](CCN)NC(=O)[C@H](CCN)NC(=O)[C@H](CC(C)C)NC(=O)[C@@H](Cc2ccccc2)NC(=O)[C@H](CCN)NC1=O)[C@@H](C)O [POLYMYXIN B2] ({Heptanoyl(6-Me)}-[Dab]T[Dab][Dab][Dab][dF]L[Dab][Dab]T; lactam 4-C)
2 |  | 2.75 mL/min/kg | 0.27 L/kg | 1.37 h | 5020 ng·h/mL | 0.14% | 0.434 |  |  | 5.1 mL/min/kg | CC[C@H](C)CCCCC(=O)N[C@@H](CCN)C(=O)N[C@H](C(=O)N[C@@H](CCN)C(=O)N[C@H]1CCNC(=O)[C@H]([C@@H](C)O)NC(=O)[C@H](CCN)NC(=O)[C@H](CCN)NC(=O)[C@H](CC(C)C)NC(=O)[C@@H](CC(C)C)NC(=O)[C@H](CCN)NC1=O)[C@@H](C)O (X2-[Dab]T[Dab][Dab][Dab][dL]L[Dab][Dab]T; lactam 4-C)
3 | 200 ng/mL | 2.39 mL/min/kg | 0.21 L/kg | 1.32 h | 6080 ng·h/mL | 0.13% | 0.177 | 1.65 mL/min/kg | 0.08 |  | CC[C@@H](C)CCCCC(=O)N[C@@H](CCN)C(=O)N[C@H](C(=O)N[C@@H](CCN)C(=O)N[C@H]1CCNC(=O)[C@H]([C@@H](C)O)NC(=O)[C@H](CCN)NC(=O)[C@H](CCN)NC(=O)[C@H](CC(C)C)NC(=O)[C@@H](Cc2ccccc2)NC(=O)[C@H](CCN)NC1=O)[C@@H](C)O (X1-[Dab]T[Dab][Dab][Dab][dF]L[Dab][Dab]T; lactam 4-C)
4 |  |  |  |  |  |  |  | 1.69 mL/min/kg | 0.08 |  | CCCCCCCC(=O)N[C@@H](CCN)C(=O)N[C@H](C(=O)N[C@@H](CCN)C(=O)N[C@H]1CCNC(=O)[C@H]([C@@H](C)O)NC(=O)[C@H](CCN)NC(=O)[C@H](CCN)NC(=O)[C@H](CC(C)C)NC(=O)[C@@H](Cc2ccccc2)NC(=O)[C@H](CCN)NC1=O)[C@@H](C)O (Octanoyl-[Dab]T[Dab][Dab][Dab][dF]L[Dab][Dab]T; lactam 4-C)
5 |  | 3.05 mL/min/kg | 0.37 L/kg | 1.52 h | 4600 ng·h/mL | 0.24% | 0.583 |  |  | 5.3 mL/min/kg | CC(C)CCCCC(=O)N[C@@H](CCN)C(=O)N[C@H](C(=O)N[C@@H](CCN)C(=O)N[C@H]1CCNC(=O)[C@H]([C@@H](C)O)NC(=O)[C@H](CCN)NC(=O)[C@H](CCN)NC(=O)[C@H](CC(C)C)NC(=O)[C@@H](CC(C)C)NC(=O)[C@H](CCN)NC1=O)[C@@H](C)O [COLISTIN B] ({Heptanoyl(6-Me)}-[Dab]T[Dab][Dab][Dab][dL]L[Dab][Dab]T; lactam 4-C)
